The values that follow come from ChEMBL document CHEMBL1148782, “Inhibitors of tumor progression loci-2 (Tpl2) kinase and tumor necrosis factor alpha (TNF-alpha) production: selectivity and in vivo antiinflammatory activity of novel 8-substituted-4-anilino-6-aminoquinoline-3-carbonitriles” (J Med Chem, 2007).

Data set [1] relates to Rattus norvegicus. Kind of data set: Inhibition of TNFalpha production in Sprague-Dawley rat at 10 mg/kg, po administered 1 hr prior to LPS challenge after 1.5 hrs. The class given is functional.
Data set [2] can be described thus: Volume of distribution at steady state in Sprague-Dawley rat at 5 mg/kg, iv. The class given is ADME, organism-based. The conditions noted are these: in vivo, read-out: Vss. On the set-up: dose 5 mg/kg, route intravenous. In short, it runs like this:
(§1)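 Female Sprague-Dawley rats were dosed by the iv or oral route. Parameters are reported as means of individual-animal pharmacokinetic values.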

The target in data set [3] is Mitogen-activated protein kinase 14 (Homo sapiens, UniProt Q16539). Kind of data set: Inhibition of p38alpha.
Data set [4] can be described thus: Half life in Sprague-Dawley rat at 25 mg/kg, po. The conditions noted are these: in vivo. More on the design: dose 25 mg/kg, route oral. The format is ADME, organism-based. In short, it runs like this:
as §1

For data set [5], the target named is MAP kinase-activated protein kinase 2 (Homo sapiens, UniProt P49137). Kind of data set: Inhibition of MK2.
Data set [6] deals with Protein kinase C alpha type (Homo sapiens, UniProt P17252). As to the kind of experiment: Inhibition of PKCalpha.
Data set [7] has as its target Tyrosine-protein kinase Lck (Homo sapiens, UniProt P06239). Kind of data set: Inhibition of LCK.
Data set [8] concerns Monocyte. Kind of data set: Inhibition of LPS-stimulated TNFalpha production in monocytes. The class given is functional, Homo sapiens.
The target in data set [9] is Tyrosine-protein kinase Lyn (Homo sapiens, UniProt P07948). Kind of data set: Inhibition of LYN.
Data set [10] in a line: Half life in Sprague-Dawley rat at 5 mg/kg, iv. The format is ADME, organism-based. More on the design: dose 5 mg/kg, route intravenous. The conditions noted are these: in vivo. In short, it runs like this:
as §1

For data set [11], the target named is Tyrosine-protein kinase BTK (Homo sapiens, UniProt Q06187). Kind of data set: Inhibition of BTK.
Data set [12] has as its target Ribosomal protein S6 kinase beta-1 (Homo sapiens, UniProt P23443). Kind of data set: Inhibition of S6K.
For data set [13], the target named is cAMP-dependent protein kinase (PKA) (Homo sapiens, UniProt P22694+P17612+P22612). Kind of data set: Inhibition of PKA. The class given is protein assay.
In data set [14] the target is Mitogen-activated protein kinase 8 (Homo sapiens, UniProt P45983). As to the kind of experiment: Inhibition of Jnk1.
Data set [15] is described as follows: Permeability at pH 7.4 by PAMPA method. The class given is ADME. The conditions noted are these: read-out: permeability. Summed up: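 Passive permeability was measured by high-resolution PAMPA at pH 7.4.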
The target of data set [16] is Glycogen synthase kinase-3 beta (Homo sapiens, UniProt P49841). Kind of data set: Inhibition of GSKbeta.
Data set [17] is described as follows: Plasma clearance in Sprague-Dawley rat at 5 mg/kg, iv. The class given is ADME, organism-based. More on the design: dose 5 mg/kg, route intravenous. In short, it runs like this: as §1
The target in data set [18] is Cytochrome P450 3A4 (Homo sapiens, UniProt P08684).
Data set [19] deals with Protein kinase C theta type (Homo sapiens, UniProt Q04759). Kind of data set: Inhibition of PKCtheta.
Data set [20] can be described thus: physchem. The conditions noted are these: buffer, pH 7.4.
Data set [21] in a line: Bioavailability in Sprague-Dawley rat at 25 mg/kg, po. The format is ADME, organism-based. The conditions noted are these: in vivo. Summed up:
as §1

The nature of data set [22]: Plasma concentration in LPS challenged Sprague-Dawley rat at 50 mg/kg, po after 150 mins. The class given is ADME, organism-based. More on the design: dose 50 mg/kg, route oral.
In data set [23] the test system is Rattus norvegicus. As to the kind of experiment: Inhibition of TNFalpha production in Sprague-Dawley rat at 50 mg/kg, po administered 1 hr prior to LPS challenge after 1.5 hrs. The format is functional.
Data set [24] relates to Blood. As to the kind of experiment: Inhibition of LPS-stimulated TNFalpha production in human blood. The class given is functional.
Data set [25] has as its target Proto-oncogene tyrosine-protein kinase Src (Homo sapiens, UniProt P12931). Kind of data set: Inhibition of Src.
The subject of data set [26] is Rattus norvegicus. Kind of data set: AUC (0 to infinity) in Sprague-Dawley rat at 25 mg/kg, po. The conditions noted are these: in vivo. On the set-up: dose 25 mg/kg, route oral. The class given is ADME, organism-based, Plasma. Summed up: as §1
Data set [27] in a line: Plasma concentration in LPS challenged Sprague-Dawley rat at 50 mg/kg, po after 1 hr. More on the design: dose 50 mg/kg, route oral. The format is ADME, organism-based.

Sequence of Cytochrome P450 3A4 (P08684 whole entry): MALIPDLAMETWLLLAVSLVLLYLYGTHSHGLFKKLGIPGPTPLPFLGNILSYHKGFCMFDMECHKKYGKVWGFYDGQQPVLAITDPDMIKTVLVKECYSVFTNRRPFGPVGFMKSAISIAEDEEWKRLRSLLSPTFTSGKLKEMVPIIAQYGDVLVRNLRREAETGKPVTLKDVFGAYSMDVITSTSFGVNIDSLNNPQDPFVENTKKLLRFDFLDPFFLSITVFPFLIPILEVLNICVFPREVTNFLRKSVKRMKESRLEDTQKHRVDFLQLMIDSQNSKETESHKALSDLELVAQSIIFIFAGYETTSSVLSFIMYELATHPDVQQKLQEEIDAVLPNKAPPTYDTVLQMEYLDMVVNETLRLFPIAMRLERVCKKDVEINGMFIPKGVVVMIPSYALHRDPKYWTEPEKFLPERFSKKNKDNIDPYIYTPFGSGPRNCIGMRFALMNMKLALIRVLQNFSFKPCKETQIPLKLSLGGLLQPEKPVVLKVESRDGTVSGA
Sequence of Tyrosine-protein kinase BTK (Q06187 whole entry): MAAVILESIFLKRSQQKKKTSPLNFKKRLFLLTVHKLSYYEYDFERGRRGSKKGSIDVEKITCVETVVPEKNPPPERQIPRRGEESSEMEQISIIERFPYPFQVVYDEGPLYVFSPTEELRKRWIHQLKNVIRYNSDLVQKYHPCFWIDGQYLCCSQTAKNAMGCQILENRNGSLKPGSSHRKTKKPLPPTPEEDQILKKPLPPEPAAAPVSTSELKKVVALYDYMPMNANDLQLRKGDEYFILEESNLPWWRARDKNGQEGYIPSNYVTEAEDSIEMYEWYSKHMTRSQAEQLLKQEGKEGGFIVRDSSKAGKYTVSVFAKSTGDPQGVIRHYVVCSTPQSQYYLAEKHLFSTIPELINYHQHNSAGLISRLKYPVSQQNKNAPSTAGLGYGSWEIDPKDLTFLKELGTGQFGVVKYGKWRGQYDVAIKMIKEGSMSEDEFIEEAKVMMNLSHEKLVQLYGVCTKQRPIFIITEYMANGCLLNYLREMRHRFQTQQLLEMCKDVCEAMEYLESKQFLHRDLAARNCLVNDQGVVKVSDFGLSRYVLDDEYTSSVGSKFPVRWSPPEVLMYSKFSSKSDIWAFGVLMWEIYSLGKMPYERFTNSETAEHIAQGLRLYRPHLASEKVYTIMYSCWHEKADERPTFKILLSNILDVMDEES
Sequence of Mitogen-activated protein kinase 14 (Q16539 whole entry): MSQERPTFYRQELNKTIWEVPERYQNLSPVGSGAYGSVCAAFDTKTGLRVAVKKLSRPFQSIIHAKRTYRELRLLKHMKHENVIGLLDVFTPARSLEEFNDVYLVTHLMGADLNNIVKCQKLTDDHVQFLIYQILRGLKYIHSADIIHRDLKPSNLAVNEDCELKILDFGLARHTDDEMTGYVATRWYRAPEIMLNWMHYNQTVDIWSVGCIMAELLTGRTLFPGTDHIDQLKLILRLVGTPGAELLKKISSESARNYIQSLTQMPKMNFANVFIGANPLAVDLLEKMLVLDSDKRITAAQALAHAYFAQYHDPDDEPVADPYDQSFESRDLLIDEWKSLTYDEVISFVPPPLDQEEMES
Sequence of Tyrosine-protein kinase Lck (P06239 whole entry): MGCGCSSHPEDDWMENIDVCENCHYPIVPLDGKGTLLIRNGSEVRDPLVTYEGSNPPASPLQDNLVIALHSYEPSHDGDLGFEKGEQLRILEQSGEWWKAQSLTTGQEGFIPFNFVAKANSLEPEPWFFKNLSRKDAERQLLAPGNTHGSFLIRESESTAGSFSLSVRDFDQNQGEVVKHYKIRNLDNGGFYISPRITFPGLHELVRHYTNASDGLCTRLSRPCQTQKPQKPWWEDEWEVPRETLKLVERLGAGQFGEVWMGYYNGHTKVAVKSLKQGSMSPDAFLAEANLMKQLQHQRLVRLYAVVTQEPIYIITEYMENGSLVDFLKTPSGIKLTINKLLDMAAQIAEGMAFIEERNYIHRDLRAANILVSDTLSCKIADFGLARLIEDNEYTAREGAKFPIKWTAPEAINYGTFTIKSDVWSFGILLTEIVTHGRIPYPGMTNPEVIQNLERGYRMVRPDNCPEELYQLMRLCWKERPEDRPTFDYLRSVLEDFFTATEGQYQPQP
Sequence of Glycogen synthase kinase-3 beta (P49841 whole entry): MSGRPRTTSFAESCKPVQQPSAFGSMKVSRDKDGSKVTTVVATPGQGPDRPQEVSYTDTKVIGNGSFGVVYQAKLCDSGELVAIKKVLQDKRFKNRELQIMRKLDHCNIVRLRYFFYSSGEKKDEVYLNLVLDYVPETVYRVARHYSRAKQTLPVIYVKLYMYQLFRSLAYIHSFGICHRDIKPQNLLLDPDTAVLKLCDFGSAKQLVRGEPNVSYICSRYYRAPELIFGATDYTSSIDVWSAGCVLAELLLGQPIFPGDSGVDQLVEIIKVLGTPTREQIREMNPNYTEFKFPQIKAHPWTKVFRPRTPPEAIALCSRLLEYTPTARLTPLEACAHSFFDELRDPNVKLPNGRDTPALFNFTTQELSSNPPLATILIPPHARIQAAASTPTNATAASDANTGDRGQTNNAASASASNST
Sequence of Proto-oncogene tyrosine-protein kinase Src (P12931 2-536 limits assumed): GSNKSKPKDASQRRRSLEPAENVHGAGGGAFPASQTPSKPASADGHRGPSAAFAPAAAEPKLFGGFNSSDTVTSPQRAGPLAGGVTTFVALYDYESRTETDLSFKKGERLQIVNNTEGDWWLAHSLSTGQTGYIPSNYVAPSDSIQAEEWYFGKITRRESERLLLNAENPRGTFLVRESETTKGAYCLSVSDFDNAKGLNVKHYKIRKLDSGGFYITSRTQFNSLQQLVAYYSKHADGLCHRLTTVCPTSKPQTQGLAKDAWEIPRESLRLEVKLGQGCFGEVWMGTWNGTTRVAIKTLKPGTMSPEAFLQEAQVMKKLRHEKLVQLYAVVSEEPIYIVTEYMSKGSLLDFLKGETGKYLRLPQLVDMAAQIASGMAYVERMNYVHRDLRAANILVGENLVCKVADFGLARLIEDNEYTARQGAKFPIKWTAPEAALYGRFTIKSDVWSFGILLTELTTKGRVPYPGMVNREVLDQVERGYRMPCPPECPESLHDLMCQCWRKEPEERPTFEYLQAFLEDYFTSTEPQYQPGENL
Sequence of Ribosomal protein S6 kinase beta-1 (P23443 whole entry): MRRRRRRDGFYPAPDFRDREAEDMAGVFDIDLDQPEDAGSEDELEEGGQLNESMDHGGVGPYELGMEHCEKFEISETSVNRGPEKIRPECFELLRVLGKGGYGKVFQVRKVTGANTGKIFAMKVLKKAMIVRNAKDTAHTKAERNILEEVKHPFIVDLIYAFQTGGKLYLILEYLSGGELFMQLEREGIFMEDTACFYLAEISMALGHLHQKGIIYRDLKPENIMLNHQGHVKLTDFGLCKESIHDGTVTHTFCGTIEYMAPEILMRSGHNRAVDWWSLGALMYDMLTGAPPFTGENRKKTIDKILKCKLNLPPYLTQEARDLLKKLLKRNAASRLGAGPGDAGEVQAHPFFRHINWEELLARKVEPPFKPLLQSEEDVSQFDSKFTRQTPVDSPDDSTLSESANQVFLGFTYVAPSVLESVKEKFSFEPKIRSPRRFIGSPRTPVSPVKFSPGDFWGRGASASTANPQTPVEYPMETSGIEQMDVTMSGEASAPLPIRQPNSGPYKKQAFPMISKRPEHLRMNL
Sequence of Mitogen-activated protein kinase 8 (P45983 whole entry): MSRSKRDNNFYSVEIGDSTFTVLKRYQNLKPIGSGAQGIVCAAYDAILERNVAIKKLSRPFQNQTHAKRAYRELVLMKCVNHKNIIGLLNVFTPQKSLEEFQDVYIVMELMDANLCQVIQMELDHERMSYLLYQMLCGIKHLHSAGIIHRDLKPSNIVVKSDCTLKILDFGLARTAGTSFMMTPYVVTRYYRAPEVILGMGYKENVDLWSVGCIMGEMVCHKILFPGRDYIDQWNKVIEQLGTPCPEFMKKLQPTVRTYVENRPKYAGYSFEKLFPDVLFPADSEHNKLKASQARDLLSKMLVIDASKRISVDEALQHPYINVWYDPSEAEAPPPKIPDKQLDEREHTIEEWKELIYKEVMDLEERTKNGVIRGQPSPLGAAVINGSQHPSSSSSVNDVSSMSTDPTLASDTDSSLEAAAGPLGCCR

Consider `CC#CCOc1ccc(S(=O)(=O)N2CCSC(C)(C)[C@@H]2C(=O)NO)cc1`, for which the inhibition in vivo at 10 mg/kg in data set [1] stood at 85%.

Turning to `Cn1cnc(CNc2cc(Br)c3ncc(C#N)c(Nc4ccc(F)c(Cl)c4)c3c2)c1`, the Vd in data set [2] stood at 14.1 L/kg. The IC50 in data set [3] was over 40 µM; in data set [5] it was 87.1 µM; in [6], over 40 µM; in data set [7], 4.5 µM; in data set [9], over 30 µM; in data set [11] it was over 10 µM. In addition, the IC50 was 83.1 µM in [12]; over 100 µM in data set [13]; 31 µM in [14]; over 10 µM in data set [16]; 15 µM in data set [18]; over 50 µM in data set [19]. In [25], this compound came in with an IC50 of over 40 µM. In addition, the figures for the half-life in [4] and in data set [10] were 4 h and 5 h, respectively. In data set [8], this compound showed an Inhibitory concentration of 670 nM. Further, the Papp in data set [15] was under 5 ×10⁻⁶ cm/s. The clearance in [17] was 50 mL/min/kg. The solubility in data set [20] was under 10 µg/mL. Moreover, the bioavailability in data set [21] stood at 42%. In data set [22], this compound gave a concentration at 2.5 h of 550 nM. Moreover, the inhibition in vivo at 50 mg/kg in data set [23] was 50%. The Activity in [24] is 6.3 µM. In [26], this compound registered an AUC/dose of 142 ng·kg·h/mg/mL. The compound further displayed a concentration at 1 h in data set [27] of 1100 nM.
